Results on 1 compound are retold here after ChEMBL document CHEMBL1121797, “Studies on chiral interactions of 1-(2,5-dimethoxy-4-methylphenyl)-2-aminopropane and the corresponding N-hydroxy metabolites with cytochrome P-450” (J Med Chem, 1981).

The structures appear in SMILES notation. Several values for one entry are separate records, joined by “and”; a condition that tells them apart may be missing. Equal entries are not always repeated.

Data set [1] addresses T1, Cytochrome P450 2C19 (Homo sapiens, UniProt P33261). The data set can be described thus: Percent inhibition of formation of metabolic intermediate complex between Cytochrome P450 and compound 1a (30 uM) on extent, following incubation at compound concentration of 30 uM. As to conditions: rabbit, probe compound 1a (30 uM). It counts as ADME, Oryctolagus cuniculus.
The target of data set [2] is T1, Cytochrome P450 2C19. In words: Extent of complex formation with 30 uM compound. As to conditions: rabbit. It counts as ADME, Oryctolagus cuniculus.
In data set [3] the target is T1, Cytochrome P450 2C19. The data set can be described thus: Percent inhibition of formation of metabolic intermediate complex between Cytochrome P450 and compound 1a (30 uM) initially, on pre-incubation with compound concentration of 5 uM. The class given is ADME, Oryctolagus cuniculus. As to conditions: rabbit, probe compound 1a (30 uM). The procedure, abridged:
(§1)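 Inverse cross-inhibition in NADPH-supplemented rabbit liver microsomes at 37 °C. Preincubation with racemic hydroxylamine at 0–30 μM, monitoring 457-nm complex formation. The amine was then added at 30 μM, or racemic hydroxylamine at 30 μM. Initial rate and plateau extent were taken from ΔA457–500 nm tracings. Percent inhibition is relative to incubation in fresh microsomes.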

The target of data set [4] is T1, Cytochrome P450 2C19. The data set can be described thus: (§2) Percent inhibition of formation of metabolic intermediate complex between Cytochrome P450 and compound 1a (30 uM) initially, following incubation at compound concentration of 30 uM. The class given is ADME, Oryctolagus cuniculus. As to conditions: rabbit, probe compound 1a (30 uM). An outline of the steps:
as §1

Data set [5] concerns the target T1, Cytochrome P450 2C19. In words: Percent inhibition of formation of metabolic intermediate complex between Cytochrome P450 and compound 1a (30 uM) initially, following incubation at compound concentration of 20 uM. It counts as ADME, Oryctolagus cuniculus. As to conditions: rabbit, probe compound 1a (30 uM).
The target of data set [6] is T1, Cytochrome P450 2C19. The data set can be described thus: Initial rate of complex formation without compound. It counts as ADME, Oryctolagus cuniculus. As to conditions: rabbit. The procedure, abridged:
as §1

Data set [7] deals with T1, Cytochrome P450 2C19. In words: Percent inhibition of formation of metabolic intermediate complex between Cytochrome P450 and compound 1a (30 uM) initially, on pre-incubation with compound concentration of 30 uM. The class given is ADME, Oryctolagus cuniculus. As to conditions: rabbit, probe compound 1a (30 uM). The procedure, abridged: as §1
Data set [8] concerns the target T1, Cytochrome P450 2C19. In words: (§3) Extent of complex formation with 20 uM compound. The class given is ADME, Oryctolagus cuniculus. As to conditions: rabbit.
Data set [9] concerns the target T1, Cytochrome P450 2C19. The data set can be described thus: Extent of complex formation with 15 uM compound. It counts as ADME, Oryctolagus cuniculus. The settings on record: rabbit.
For data set [10], the target named is T1, Cytochrome P450 2C19. In words: Extent of complex formation without compound. It counts as ADME, Oryctolagus cuniculus. As to conditions: rabbit. An outline of the steps:
as §1

Data set [11] concerns the target T1, Cytochrome P450 2C19. The data set can be described thus: Percent inhibition of formation of metabolic intermediate complex between Cytochrome P450 and compound 1a (30 uM) initially, following incubation at compound concentration of 0 uM. It counts as ADME, Oryctolagus cuniculus. The settings on record: rabbit, probe compound 1a (30 uM). The procedure, abridged: as §1

For data set [12], the target named is T1, Cytochrome P450 2C19. The data set can be described thus: Extent of complex formation with 5 uM compound. It counts as ADME, Oryctolagus cuniculus. As to conditions: rabbit.
The target of data set [13] is T1, Cytochrome P450 2C19. The description is as §2. The settings on record: rabbit, probe compound 1a (30 uM). The class given is ADME, Oryctolagus cuniculus. An outline of the steps:
as §1
The source holds these as a separate data set.

Data set [14] addresses T1, Cytochrome P450 2C19. Described as §3. As to conditions: rabbit. The class given is ADME, Oryctolagus cuniculus. This is another data set of the same source.
Data set [15] addresses T1, Cytochrome P450 2C19. The data set can be described thus: Percent inhibition of formation of metabolic intermediate complex between Cytochrome P450 and compound 1a (30 uM) on extent, following incubation at compound concentration of 15 uM. The class given is ADME, Oryctolagus cuniculus. The settings on record: rabbit, probe compound 1a (30 uM). The procedure, abridged:
(§4)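 Hepatic microsomes came from male Dutch rabbits, fasted 24 h. They were diluted to 2 mg protein/mL in 50 mM Tris-Cl with 150 mM KCl, 10 mM MgSO4 and 0.1 mM EDTA, with NADPH added, at 37 °C. Microsomes were preincubated with racemic hydroxylamine 2, then 30 µM 1a or 30 µM racemic 2 was added. Complex formation was followed as ΔA457–500 nm, and inhibition of rate and extent (plateau) was calculated.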

In data set [16] the target is T1, Cytochrome P450 2C19. In words: Percent inhibition of formation of metabolic intermediate complex between Cytochrome P450 and compound 1a (30 uM) initially, on pre-incubation with compound concentration of 15 uM. It counts as ADME, Oryctolagus cuniculus. As to conditions: rabbit, probe compound 1a (30 uM). An outline of the steps:
as §1

Data set [17] addresses T1, Cytochrome P450 2C19. In words: Initial rate of complex formation with 30 uM compound. The class given is ADME, Oryctolagus cuniculus. As to conditions: rabbit.
The target in data set [18] is T1, Cytochrome P450 2C19. In words: Percent inhibition of formation of metabolic intermediate complex between Cytochrome P450 and compound 1a (30 uM) on extent, following incubation at compound concentration of 20 uM. The class given is ADME, Oryctolagus cuniculus. As to conditions: rabbit, probe compound 1a (30 uM).
Data set [19] in a line: Extent rates of formation of metabolic intermediate Cytochrome P-450 at compound concentration of 30 uM. The class given is ADME. An outline of the steps:
(§5)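 Rabbit liver microsomes at 2 mg protein/mL with 0.1 mM EDTA, 37 °C, substrate 30 μM. Complex formation started with 0.4 mM NADPH and followed by dual-wavelength absorbance, 457 vs 500 nm. Initial rate is the initial slope, ΔA×10^4 per nmol P-450 per min. Extent is the plateau absorbance. Lag is the time from NADPH addition to first 457-nm chromophore. Triplicate or single runs.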

For data set [20], the target named is T1, Cytochrome P450 2C19. In words: Percent inhibition of formation of metabolic intermediate complex between Cytochrome P450 and compound 1a (30 uM) on extent, on pre-incubation with compound concentration of 5 uM. The settings on record: rabbit, probe compound 1a (30 uM). It counts as ADME, Oryctolagus cuniculus. An outline of the steps: as §4
Data set [21] deals with T1, Cytochrome P450 2C19. The data set can be described thus: Initial rate of complex formation with 15 uM compound. It counts as ADME, Oryctolagus cuniculus. As to conditions: rabbit.
Data set [22] deals with T1, Cytochrome P450 2C19. The data set can be described thus: Percent inhibition of formation of metabolic intermediate complex between Cytochrome P450 and compound 1a (30 uM) on extent, following incubation at compound concentration of 5 uM. The class given is ADME, Oryctolagus cuniculus. The settings on record: rabbit, probe compound 1a (30 uM). The procedure, abridged: as §4

The nature of data set [23]: Lag time between the addition of compound (30 uM) and the first appearance of chromophore. The class given is ADME. The procedure, abridged:
as §5

Data set [24] addresses T1, Cytochrome P450 2C19. The data set can be described thus: Percent inhibition of formation of metabolic intermediate complex between Cytochrome P450 and compound 1a (30 uM) initially, on pre-incubation with compound concentration of 0 uM. The class given is ADME, Oryctolagus cuniculus. As to conditions: rabbit, probe compound 1a (30 uM). An outline of the steps: as §1

T1 sequence (P33261 whole entry): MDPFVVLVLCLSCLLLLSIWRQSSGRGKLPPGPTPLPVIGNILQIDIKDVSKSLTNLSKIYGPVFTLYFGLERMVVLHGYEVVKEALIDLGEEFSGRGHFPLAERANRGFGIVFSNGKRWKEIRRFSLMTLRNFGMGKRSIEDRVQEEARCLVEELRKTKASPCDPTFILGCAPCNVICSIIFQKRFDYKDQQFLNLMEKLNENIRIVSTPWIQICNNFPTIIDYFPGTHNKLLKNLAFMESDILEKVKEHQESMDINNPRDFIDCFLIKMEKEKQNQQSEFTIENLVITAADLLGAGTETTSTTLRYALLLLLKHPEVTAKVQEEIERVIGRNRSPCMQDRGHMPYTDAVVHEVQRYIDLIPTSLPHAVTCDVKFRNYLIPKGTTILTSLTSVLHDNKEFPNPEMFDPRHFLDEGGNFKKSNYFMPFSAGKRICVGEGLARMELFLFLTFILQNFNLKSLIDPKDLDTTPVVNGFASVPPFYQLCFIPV

Consider `COc1cc(C[C@@H](C)NO)c(OC)cc1C.COc1cc(C[C@H](C)NO)c(OC)cc1C`, for which the inhibition at 30 µM against Cytochrome P450 2C19 [1] amounted to 73%; against Cytochrome P450 2C19 [4], 74%; at Cytochrome P450 2C19 [7], 100%; on Cytochrome P450 2C19 [13], 72%. Moreover, the Complex_formation on Cytochrome P450 2C19 [2] is 139 deltaA.10^4nmol-1 and 135 deltaA.10^4nmol-1; on Cytochrome P450 2C19 [8], 85 deltaA.10^4nmol-1; at Cytochrome P450 2C19 [9], 97 deltaA.10^4nmol-1; at Cytochrome P450 2C19 [10], 76 deltaA.10^4nmol-1 and 95 deltaA.10^4nmol-1; at Cytochrome P450 2C19 [12], 39 deltaA.10^4nmol-1; at Cytochrome P450 2C19 [14] it was 109 deltaA.10^4nmol-1. Moreover, the inhibition at 5 µM at Cytochrome P450 2C19 [3] was 80%; on Cytochrome P450 2C19 [20], 43%; against Cytochrome P450 2C19 [22] it was 39%. For the same compound, the inhibition at 20 µM amounted to 29% on Cytochrome P450 2C19 [5] and 27% on Cytochrome P450 2C19 [18]. Moreover, the Initial_rate was 46 deltaA.10^4nmol-1.min-1 and 124 deltaA.10^4nmol-1.min-1 on Cytochrome P450 2C19 [6]; 5.5 deltaA.10^4nmol-1.min-1 on Cytochrome P450 2C19 [17]; 131 deltaA.10^4nmol-1.min-1 on Cytochrome P450 2C19 [21]. The figures for the inhibition at 0 uM against Cytochrome P450 2C19 [11] and on Cytochrome P450 2C19 [24] were 30% and 0%, respectively. The inhibition at 15 µM turned out to be 46% against Cytochrome P450 2C19 [15] and 100% at Cytochrome P450 2C19 [16]. In [19], the Rate is 131. In [23], this compound gave a Lag time of 0 s.
